Laboratory results published in ChEMBL document CHEMBL1781935, “Amberlite-IRA-402 (OH) ion exchange resin mediated synthesis of indolizines, pyrrolo [1,2-a] quinolines and isoquinolines: antibacterial and antifungal evaluation of the products” (2011).
≈ marks a conversion by molar mass, not a printed value. Calls of active or inactive are those of the source. The calls are words filed in the database; no cut-off is given here.

Columns and labels:
[1] = system: Escherichia coli; experiment: Antibacterial activity against Escherichia coli ATCC 25938; type: functional
Method in brief: (§1)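 MIC by broth and agar dilution. Broth: 0.1 ml suspension (2 × 10^6 cfu/ml) in Mueller-Hinton broth with test drug at 1–1000 µg/ml, 37 °C overnight. Agar: serial drug dilutions in Mueller-Hinton agar, spot-inoculated with 2 × 10^6 cfu/spot, 37 °C for 24 h. MIC was the lowest concentration with no visible growth. Antibiotic controls were included.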

[2] = system: Klebsiella pneumoniae; experiment: Antibacterial activity against Klebsiella pneumoniae isolate J/1/4; type: functional; method in brief: as §1
[3] = system: Staphylococcus aureus; experiment: Antibacterial activity against Staphylococcus aureus ATCC 25923; type: functional; method in brief: as §1
[4] = system: Pseudomonas aeruginosa; experiment: Antibacterial activity against Pseudomonas aeruginosa ATCC 27853; type: functional; method in brief: as §1
[5] = system: Vibrio cholerae; experiment: Antibacterial activity against Vibrio cholerae isolate 7201; type: functional
[6] = system: Bacillus subtilis; experiment: Antibacterial activity against Bacillus subtilis UC564; type: functional; method in brief: as §1
[7] = system: Shigella dysenteriae; experiment: Antibacterial activity against Shigella dysenteriae isolate 3; type: functional
[8] = system: Enterococcus faecalis; experiment: Antibacterial activity against Streptococcus faecalis isolate 29212; type: functional; method in brief: as §1
[9] = system: Shigella flexneri; experiment: Antibacterial activity against Shigella flexneri DN13; type: functional; method in brief: as §1
[10] = system: Salmonella typhi; experiment: Antibacterial activity against Salmonella typhi DIRW; type: functional, Salmonella enterica subsp. enterica serovar Typhi
[11] = system: Vibrio parahaemolyticus; experiment: Antibacterial activity against Vibrio parahaemolyticus isolate 72016; type: functional; method in brief: as §1
[12] = system: Micrococcus luteus; experiment: Antibacterial activity against Micrococcus luteus AGD1; type: functional; method in brief: as §1
[13] = system: Salmonella typhimurium; experiment: Antibacterial activity against Salmonella Typhimurium isolate 11; type: functional, Salmonella enterica subsp. enterica serovar Typhimurium; method in brief: as §1
[14] = system: Vibrio cholerae; experiment: Antibacterial activity against Vibrio cholerae isolate 7201 at 10 to 80 ug/ml after overnight incubation by broth dilution method; type: functional, organism-based
[15] = system: Shigella dysenteriae; experiment: Antibacterial activity against Shigella dysenteriae isolate 3 at 10 to 80 ug/ml after overnight incubation by broth dilution method; type: functional, organism-based
[16] = system: Escherichia coli; experiment: Antibacterial activity against Escherichia coli ATCC 25938 at 10 to 80 ug/ml after overnight incubation by broth dilution method; type: functional, organism-based
Method in brief: (§2)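 Bactericidal testing with double-fold drug dilutions in Mueller-Hinton broth. Tubes inoculated with 1 ml suspension (2 × 10^6 cfu/ml) and shaken at 200 rpm at 37 °C for 24 h. Drug was added at mid-logarithmic growth. Viable colony counts were taken from 1.0 ml aliquots plated on nutrient agar.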

[17] = system: Pseudomonas aeruginosa; experiment: Antibacterial activity against Pseudomonas aeruginosa ATCC 27853 at 10 to 80 ug/ml after overnight incubation by broth dilution method; type: functional, organism-based; method in brief: as §2
[18] = system: Escherichia coli; experiment: Antibacterial activity against Escherichia coli ATCC 25938 at 1 to 1000 ug/ml after overnight incubation by disc diffusion method; type: functional
Method in brief: (§3)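 Disc diffusion on Mueller-Hinton agar. Plates seeded with 0.1 ml bacterial suspension (2 × 10^6 cfu/ml). Sterile 6 mm paper discs were impregnated with compound solutions at 1–1000 µg/ml and incubated at 37 °C overnight. Read-out was the diameter of the clear inhibition zone. Stocks were 1 mg/ml in 4% Tween 80 or 4% propylene glycol.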

[19] = system: Klebsiella pneumoniae; experiment: Antibacterial activity against Klebsiella pneumoniae isolate J/1/4 at 1 to 1000 ug/ml after overnight incubation by disc diffusion method; type: functional; method in brief: as §3
[20] = system: Staphylococcus aureus; experiment: Antibacterial activity against Staphylococcus aureus ATCC 25923 at 1 to 1000 ug/ml after overnight incubation by disc diffusion method; type: functional; method in brief: as §3
[21] = system: Pseudomonas aeruginosa; experiment: Antibacterial activity against Pseudomonas aeruginosa ATCC 27853 at 1 to 1000 ug/ml after overnight incubation by disc diffusion method; type: functional; method in brief: as §3
[22] = system: Vibrio cholerae; experiment: Antibacterial activity against Vibrio cholerae isolate 7201 at 1 to 1000 ug/ml after overnight incubation by disc diffusion method; type: functional
[23] = system: Vibrio cholerae; experiment: Antibacterial activity against Vibrio cholerae isolate 720 at 1 to 1000 ug/ml after overnight incubation by disc diffusion method; type: functional
[24] = system: Bacillus subtilis; experiment: Antibacterial activity against Bacillus subtilis UC564 at 1 to 1000 ug/ml after overnight incubation by disc diffusion method; type: functional; method in brief: as §3
[25] = system: Shigella dysenteriae; experiment: Antibacterial activity against Shigella dysenteriae isolate 3 at 1 to 1000 ug/ml after overnight incubation by disc diffusion method; type: functional
[26] = system: Enterococcus faecalis; experiment: Antibacterial activity against Enterococcus faecalis isolate 29212 at 1 to 1000 ug/ml after overnight incubation by disc diffusion method; type: functional; method in brief: as §3
[27] = system: Shigella flexneri; experiment: Antibacterial activity against Shigella flexneri DN13 at 1 to 1000 ug/ml after overnight incubation by disc diffusion method; type: functional; method in brief: as §3
[28] = system: Salmonella typhi; experiment: Antibacterial activity against Salmonella typhi DIRW at 1 to 1000 ug/ml after overnight incubation by disc diffusion method; type: functional, Salmonella enterica subsp. enterica serovar Typhi
[29] = system: Vibrio parahaemolyticus; experiment: Antibacterial activity against Vibrio parahaemolyticus isolate 72016 at 1 to 1000 ug/ml after overnight incubation by disc diffusion method; type: functional; method in brief: as §3
[30] = system: Micrococcus luteus; experiment: Antibacterial activity against Micrococcus luteus AGD1 at 1 to 1000 ug/ml after overnight incubation by disc diffusion method; type: functional; method in brief: as §3
[31] = system: Salmonella typhimurium; experiment: Antibacterial activity against Salmonella Typhimurium isolate 11 at 1 to 1000 ug/ml after overnight incubation by disc diffusion method; type: functional, organism-based; conditions: Salmonella enterica subsp. enterica serovar Typhimurium; method in brief: as §3
[32] = system: Staphylococcus aureus; experiment: Antibacterial activity against Staphylococcus aureus ATCC 25923 at 10 to 80 ug/ml after overnight incubation by broth dilution method; type: functional, organism-based; method in brief: as §2
[33] = system: Bacillus subtilis; experiment: Antibacterial activity against Bacillus subtilis UC564 at 10 to 80 ug/ml after overnight incubation by broth dilution method; type: functional, organism-based; method in brief: as §2

CCOC(=O)c1cc2ccccn2c1C(=O)c1ccccc1
MIC [1]: > 500 µg/mL
MIC [2]: > 500 µg/mL
MIC [3]: > 500 µg/mL
MIC [4]: > 500 µg/mL
MIC [5]: > 500 µg/mL
MIC [6]: > 500 µg/mL
MIC [7]: > 500 µg/mL
MIC [8]: > 500 µg/mL
MIC [9]: > 500 µg/mL
MIC ([10]; Salmonella enterica): > 500 µg/mL
MIC [11]: > 500 µg/mL
MIC [12]: > 500 µg/mL
MIC ([13]; Salmonella enterica): > 500 µg/mL

COC(=O)c1c(C(=O)OC)c2ccc3ccccc3n2c1C(=O)c1ccccc1
Activity [14]: Active
Activity [15]: Active
Activity [16]: Active
Activity [17]: Active
diameter of the inhibition zone (DIZ) [18]: 12.1 mm
diameter of the inhibition zone (DIZ) [19]: 10 mm
diameter of the inhibition zone (DIZ) [20]: inactive
diameter of the inhibition zone (DIZ) [21]: inactive
diameter of the inhibition zone (DIZ) [22]: inactive
diameter of the inhibition zone (DIZ) [23]: inactive
diameter of the inhibition zone (DIZ) [24]: 10.2 mm
diameter of the inhibition zone (DIZ) [25]: 11.5 mm
diameter of the inhibition zone (DIZ) [26]: 12 mm
diameter of the inhibition zone (DIZ) [27]: inactive
diameter of the inhibition zone (DIZ) [28]: 7.5 mm
diameter of the inhibition zone (DIZ) [29]: inactive
diameter of the inhibition zone (DIZ) [30]: inactive
diameter of the inhibition zone (DIZ) [31]: inactive
Activity [32]: Active
Activity [33]: Active
MIC [1]: > 500 µg/mL
MIC [2]: 64 µg/mL (≈ 165 µM)
MIC [3]: 500 µg/mL (≈ 1290 µM)
MIC [4]: > 500 µg/mL
MIC [5]: 500 µg/mL (≈ 1290 µM)
MIC [6]: 32 µg/mL (≈ 82.6 µM)
MIC [7]: 16 µg/mL (≈ 41.3 µM)
MIC [8]: 64 µg/mL (≈ 165 µM)
MIC [9]: 500 µg/mL (≈ 1290 µM)
MIC ([10]; Salmonella enterica): 128 µg/mL (≈ 330 µM)
MIC [11]: > 500 µg/mL
MIC [12]: > 500 µg/mL
MIC ([13]; Salmonella enterica): 500 µg/mL (≈ 1290 µM)

CCOC(=O)c1c(C(=O)OCC)c2ccccn2c1C(=O)c1ccccc1
MIC [1]: > 500 µg/mL
MIC [2]: > 500 µg/mL
MIC [3]: > 500 µg/mL
MIC [4]: > 500 µg/mL
MIC [5]: > 500 µg/mL
MIC [6]: > 500 µg/mL
MIC [7]: > 500 µg/mL
MIC [8]: > 500 µg/mL
MIC [9]: > 500 µg/mL
MIC ([10]; Salmonella enterica): > 500 µg/mL
MIC [11]: > 500 µg/mL
MIC [12]: > 500 µg/mL
MIC ([13]; Salmonella enterica): > 500 µg/mL

CCOC(=O)c1cc2ccc3ccccc3n2c1C(=O)c1ccccc1
MIC [1]: > 500 µg/mL
MIC [2]: > 500 µg/mL
MIC [3]: > 500 µg/mL
MIC [4]: > 500 µg/mL
MIC [5]: > 500 µg/mL
MIC [6]: > 500 µg/mL
MIC [7]: > 500 µg/mL
MIC [8]: > 500 µg/mL
MIC [9]: > 500 µg/mL
MIC ([10]; Salmonella enterica): > 500 µg/mL
MIC [11]: > 500 µg/mL
MIC [12]: > 500 µg/mL
MIC ([13]; Salmonella enterica): > 500 µg/mL

COC(=O)c1c(C(=O)OC)c2c3ccccc3ccn2c1C(=O)c1ccccc1
MIC [1]: 256 µg/mL (≈ 661 µM)
MIC [2]: 500 µg/mL (≈ 1290 µM)
MIC [3]: 256 µg/mL (≈ 661 µM)
MIC [4]: 500 µg/mL (≈ 1290 µM)
MIC [5]: 500 µg/mL (≈ 1290 µM)
MIC [6]: > 500 µg/mL
MIC [7]: > 500 µg/mL
MIC [8]: > 500 µg/mL
MIC [9]: > 500 µg/mL
MIC ([10]; Salmonella enterica): > 500 µg/mL
MIC [11]: 256 µg/mL (≈ 661 µM)
MIC [12]: > 500 µg/mL
MIC ([13]; Salmonella enterica): 256 µg/mL (≈ 661 µM)

GENTAMICIN
MIC [1]: 0.25 µg/mL
MIC [2]: 2 µg/mL
MIC [3]: 1 µg/mL
MIC [4]: 2 µg/mL
MIC [5]: 0.5 µg/mL
MIC [6]: 4 µg/mL
MIC [7]: 1 µg/mL
MIC [8]: 0.5 µg/mL
MIC [9]: 1 µg/mL
MIC ([10]; Salmonella enterica subsp. enterica serovar Typhi): 1 µg/mL
MIC [11]: 1 µg/mL
MIC [12]: 8 µg/mL
MIC ([13]; Salmonella enterica subsp. enterica serovar Typhimurium): 1 µg/mL

COC(=O)c1cc(C(=O)c2ccccc2)n2ccc3ccccc3c12
MIC [1]: 500 µg/mL (≈ 1520 µM)
MIC [2]: 256 µg/mL (≈ 777 µM)
MIC [3]: 128 µg/mL (≈ 389 µM)
MIC [4]: 128 µg/mL (≈ 389 µM)
MIC [5]: 256 µg/mL (≈ 777 µM)
MIC [6]: 256 µg/mL (≈ 777 µM)
MIC [7]: 256 µg/mL (≈ 777 µM)
MIC [8]: 256 µg/mL (≈ 777 µM)
MIC [9]: 128 µg/mL (≈ 389 µM)
MIC ([10]; Salmonella enterica): 256 µg/mL (≈ 777 µM)
MIC [11]: 256 µg/mL (≈ 777 µM)
MIC [12]: > 500 µg/mL
MIC ([13]; Salmonella enterica): 500 µg/mL (≈ 1520 µM)
